Bioassay records deposited in PubChem BioAssay by several laboratories.
NR3A LBD binder = modulates the human NR3A ligand-binding domain; NR3A LBD differential scanning fluorimetry, Tm shift; 0% = protein alone, 100% = glycine-bound protein; actives 2.5% (n = 340,000); AID 1259313; Tm shift relative to glycine control, % at 25 µM;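 active = melting temperature shift of at least 10% of the positive control shift, at one fixed dose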
proCasp7 act = counter-screen: procaspase-7 (human) activation; P55210; recombinant procaspase-7, Ac-DEVD-pNA absorbance 405 nm; D23A/D198A/D206A triple mutant, cannot self-cleave; scale: DMSO 0, 5 µM enzyme 100; activation, % at 8.5 µM; actives 0.093% (n = 330,000); AID 463210;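 active = percent activation above the screen-wide mean plus 3 SD, cut at about 25% in these data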
Target sequence (P55210 whole entry D23A/D198A/D206A): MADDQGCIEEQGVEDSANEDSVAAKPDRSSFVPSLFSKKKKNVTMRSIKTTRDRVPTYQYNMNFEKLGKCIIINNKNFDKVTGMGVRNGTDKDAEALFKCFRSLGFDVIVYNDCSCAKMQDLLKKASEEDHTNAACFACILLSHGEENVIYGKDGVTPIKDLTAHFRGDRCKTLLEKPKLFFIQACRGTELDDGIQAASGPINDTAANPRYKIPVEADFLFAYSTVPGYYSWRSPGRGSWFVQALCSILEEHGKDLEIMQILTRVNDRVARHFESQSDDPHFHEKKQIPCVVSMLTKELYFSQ
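System: Uncleavable procaspase-7 mutant enzyme; Amount: 2 µM procaspase-7 mutant as dispensed; Schedule: 1 h compound preincubation, 2 h substrate cleavage, 25 °C; Measured by: 405 nm absorbance of p-nitroaniline; Evaluation: percent activation from buffer-corrected 0–120 min absorbance change; Control set: low DMSO alone, high DMSO plus 5 µM PC-7.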
procasp3 activ = procaspase-3 (human) activation | recombinant procaspase-3 D3A, Ac-DEVD-pNA absorbance 405 nm | AID 463141 | actives 0.11% (n = 330,000) | activation, % at 8.5 µM | P42574;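 active = activation above the mean of all tested compounds plus 3 SD, cut at about 21% in these data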;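 also: 0% = DMSO alone and 100% = DMSO wells spiked with extra 5 µM PC-3 D3A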
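Assay system – Procaspase-3 D3A mutant · Benchmarks – DMSO low control, extra-enzyme high control · Technique – 405 nm absorbance of p-nitroaniline, reads at 0 and 120 min · Doses – 8.5 µM nominal · Measure – % activation between DMSO and enzyme-spiked controls · Also added – Ac-DEVD-pNA chromogenic peptide substrate · Schedule – 1 h compound preincubation, 2 h substrate hydrolysis at 25 °C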
aDG glyco act = increases alpha dystroglycan glycosylation; actives 0.22% (n = 360,000); Pro5-aDG cells, alpha-DG glycosylation AlphaScreen (IIH6); 0% Pro5, 100% B10-LARGE cell signal; activation, % at 10 µM;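 active = activation of at least 8% versus controls, or a plate z-score of at least 8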;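 also: Pro5 are CHO cells carrying HIG-tagged alpha-DG that lacks glycosylation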
MPTP block = blocks calcium-induced mitochondrial swelling. isolated mouse mitochondria, Ca2+ swelling absorbance, 30 min. inhibition, % at 10 µM. actives 1.4% (n = 360,000);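 active = inhibition of 50% or more, scaled per plate between neutral and stimulator controls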;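 also: 0% = DMSO wells given calcium and 100% = 1 mM EGTA wells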
Rh123 counter = mitochondrial membrane potential, counter-screen. actives 78% (n = 5,000). inhibition, % at 10 µM. isolated mitochondria, Rhodamine 123 fluorescence. shares compounds with MPTP block; in the data active = inhibition above about 22%;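 also: 0% = DMSO vehicle and 100% = positive control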
MPTP swell DR = dose response confirmation of mitochondrial permeability transition pore inhibitors. IC50, µM. isolated mitochondria swelling, absorbance. actives 58% (n = 780). shares compounds with MPTP block; in the data active = IC50 below about 20 µM
MPTP cs DR = MPTP inhibitor counter-screen activity, dose response | shares compounds with MPTP block | isolated mitochondria counterscreen, fluorescence read-out | IC50, µM | actives 49% (n = 780) | AID 651564; in the data active = IC50 below about 80 µM
Numbers without * were called inactive; i = inactive; . = no result given. Only some compounds are listed: those with a hit (about 3.7% of all), similar ones and a draw of the others.

SMILES	NR3A LBD binder	proCasp7 act	procasp3 activ	aDG glyco act	MPTP block	Rh123 counter	others
CC(=O)NC(NC(=S)Nc1ccc(N=Nc2ccccc2)cc1)C(Cl)(Cl)Cl (stereo unspecified)	13*	0	0	2	94*	62*
CCOc1cccc(C(=O)Nc2ccc(NC(=O)c3cc4ccccc4o3)c(OC)c2)c1	2	-2	-2	0	3	.
Nc1nc(-c2ccc(Br)cc2)cs1	-2	-15	-19	0	-4	.
CCN(CC)CC#CCC(C)(c1ccccc1)c1ccccc1	0	8	-4	0	59*	6	MPTP swell DR=i;MPTP cs DR=28*
CC1=C(C)/C(=N\OS(=O)(=O)c2ccc(C)cc2)C=CC1=O	4	-27	-23	0	98*	104*
CCCNC(=O)c1cc(C2CCCCN2C(=O)c2ccc(C(C)C)cc2)on1 (stereo unspecified)	.	.	.	0	2	.
Cc1cccc(N=Cc2[nH]c3ccc(Br)c(Cl)c3c2O)c1	4	-5	11	6	97*	0	MPTP swell DR=7.9*;MPTP cs DR=<2.5*
CC(NC(=O)Nc1ccc(Br)cc1)C(C)(C)C (stereo unspecified)	-8	3	6	0	78*	93*
Cc1cc(O)c(-c2ccno2)cc1Cl	-1	8	-9	0	82*	88*
CCCCCc1c2c(cc(O)c1C(=O)O)OC(=O)c1c(cc(OC)cc1C(=O)CCCC)O2	-3	0	5	0	90*	28*
CCN(c1cccc(C(F)(F)F)c1)S(=O)(=O)c1ccc2c(c1)CCN2C(=O)C1CC1	1	-4	-1	4	62*	64*
COc1ccc(-c2nc3ccc(C)cn3c2Cc2ccccc2)cc1OC	.	.	.	0	-2	.
CC(C)Cn1c(N)c(C(=O)CSc2ccc3c(c2)OCCO3)c(=O)n(C)c1=O	1	10	0	5	99*	86*
O=C(O)CCC(=O)N1N=C(c2ccc(Br)cc2)CC1c1cccs1 (stereo unspecified)	0	3	-3	0	81*	3	MPTP swell DR=>100;MPTP cs DR=>80
COc1ccc(-c2csc(NC(C)=O)n2)cc1OC	4	17	1	0	0	.
COc1ccc(-c2cn3cc(Cl)ccc3n2)cc1OC	-13	0	5	0	2	.
COc1ccc(S(=O)(=O)NCC(=O)N(CC(=O)NCc2ccco2)Cc2ccc(F)cc2)cc1	0	-14	-5	0	0	.
